GPR7 antagonist = blocks human GPR7 receptor signaling; P48145; GPR7-expressing cells, fluorescence antagonist assay; inhibition, % at 4.4 µM; hit rate 1.1% among 290,000; AID 1861; in the data active = inhibition above about 16%, passing the limit was not always enough;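 also: cells stimulated with the agonist NPW; 0% = agonist with vehicle and 100% = vehicle without agonist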
OX1R antag-1 = blocks the human orexin 1 receptor; O43613; CHO/OX1R cells, Fluo-8 calcium fluorescence, orexin A; inhibition, % at 5 µM; hit rate 0.43% among 330,000; AID 434989;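 active = inhibition above its plate's threshold, mean inhibition of all tested compounds on the plate plus 3 SD, cut at about 37% in these data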;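 also: 0% = orexin A challenge wells and 100% = SB-334867-A antagonist wells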
Target sequence (O43613 whole entry, looked up): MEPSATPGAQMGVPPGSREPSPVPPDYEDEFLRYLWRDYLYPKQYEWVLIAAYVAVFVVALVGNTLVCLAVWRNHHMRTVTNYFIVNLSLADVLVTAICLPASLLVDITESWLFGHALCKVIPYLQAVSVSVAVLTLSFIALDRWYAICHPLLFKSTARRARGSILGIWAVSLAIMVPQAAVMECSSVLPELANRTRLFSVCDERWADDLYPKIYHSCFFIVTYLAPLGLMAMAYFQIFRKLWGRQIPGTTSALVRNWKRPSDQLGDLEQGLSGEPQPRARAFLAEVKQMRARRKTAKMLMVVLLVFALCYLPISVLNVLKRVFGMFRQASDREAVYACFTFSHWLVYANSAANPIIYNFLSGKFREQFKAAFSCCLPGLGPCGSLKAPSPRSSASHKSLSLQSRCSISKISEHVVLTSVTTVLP
OX1R antag-2 = OX1R (human) antagonism | O43613 | OX1R-expressing cells, FRET antagonist read-out | inhibition, % at 6.6 µM | hit rate 1.8% among 330,000 | AID 485270; in the data active = inhibition mostly above about 38%, no sharp cut-off; inactive = mostly below about 40%;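 also: 0% = agonist challenge alone and 100% = reference antagonist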
CHO parental Ca = counter-screen: ATP calcium response change in parental CHO cells | parental CHO-K1, ATP-induced calcium, Fluo-8 fluorescence | inhibition, % at 5.6 µM | hit rate 0.63% among 330,000 | AID 463079;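 active = inhibition above that plate's mean sample inhibition plus 3 SD, cut at about 26% in these data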;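 also: 0% = ATP-challenged DMSO wells and 100% = DMSO wells without ATP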
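Assay system – parental CHO cells · Reagent – ATP stimulus · Detection – intracellular calcium via Fluo-8 no-wash fluorescent dye · Evaluation – percent inhibition of ATP-evoked calcium rise, normalized to controls · Controls – ATP wells versus no-ATP DMSO wells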
TAAR1 antag = antagonists of human TAAR1; hit rate 1.5% among 360,000; CHO RD-HGA16 TAAR1, Fluo-8 calcium fluorescence, antagonist; AID 624466; Q96RJ0; inhibition, % at 3 µM;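 active = inhibition above a per-plate cutoff, the mean inhibition of test compounds on that plate plus 3 SD, cut at about 49% in these data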;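 also: 0% = DMSO plus EC80 beta-PEA response and 100% = DMSO alone without agonist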
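Test system: hTAAR1-expressing CHO RD-HGA16 cells, Gα16-coupled; Probe or stimulus: EC80 β-phenethylamine stimulus; Compound dosing: single nominal final test compound concentration of 3 µM; Timing: 140 s kinetic read after compound, 140 s after agonist; Signal: Fluo-8 calcium-sensitive fluorescence; Measure: % inhibition of agonist calcium response; Controls: DMSO and EC80 PEA controls.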
TAAR1 ag = agonists of human TAAR1; CHO RD-HGA16 TAAR1, Fluo-8 calcium fluorescence; vehicle wells 0%, saturating PEA agonist 100%; activation, % at 3 µM; hit rate 0.99% among 360,000; AID 624467;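 active = activation above the mean activation of all test compounds in the run plus 3 SD, cut at about 38% in these data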
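Benchmarks: low control DMSO, high control PEA (EC100); System: CHO RD-HGA16 cells carrying human TAAR1 plus Gα16; Detection: Fluo-8 fluorescence, 5 s baseline then 140 s kinetic read; Schedule: 17-24 h plating, Fluo-8 75 min 37 °C, 30 min RT; Read-out basis: % activation from peak over basal fluorescence ratio, DMSO-to-PEA scaled.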
An asterisk follows results filed as active. The list is not random: actives were taken first. Their share in the collection is about 4.6%.

O=C1C(=O)c2ccccc2C(O)=C1c1cccc([N+](=O)[O-])c1 was read as GPR7 antagonist -4.1, OX1R antag-1 0.7, OX1R antag-2 51.8*, CHO parental Ca -15.7, TAAR1 antag -27.6 and TAAR1 ag -0.2.
For COc1ccc2cc(CCNS(=O)(=O)c3c(C)cc(C)cc3C)c(=O)[nH]c2c1 the results were GPR7 antagonist 6.8, OX1R antag-1 11.4, OX1R antag-2 76.1*, CHO parental Ca -8.6, TAAR1 antag -17.7 and TAAR1 ag -0.4.
`O=C(Cn1cc(CCO)nn1)N1CCNCC1` gave GPR7 antagonist 1.0, OX1R antag-1 -2.3, OX1R antag-2 31.1, CHO parental Ca -0.8, TAAR1 antag -5.9 and TAAR1 ag 6.6.
For NC1=Nc2cccc3cccc1c23 the results were GPR7 antagonist -10.0, OX1R antag-1 -4.2, OX1R antag-2 71.0*, CHO parental Ca 10.5, TAAR1 antag 18.0 and TAAR1 ag 2.0.
Screening CC(C)NC(=O)C1(C)CSCC(=O)N1Cc1cccc(C(F)(F)F)c1 (stereo not given) returned TAAR1 antag -4.3 and TAAR1 ag 5.9.
`Cc1ccc(OCc2nc3ccccc3n2C(C(=O)Nc2c(C)cccc2C)C2CC2)cc1` (stereo not given) gave TAAR1 antag -47.6 and TAAR1 ag -0.7.
CC(C)n1c(=NC(=O)c2ccco2)c(C#N)cc2c(=O)n3ccccc3cc21 was read as GPR7 antagonist -4.0, OX1R antag-1 -23.8, OX1R antag-2 54.4*, CHO parental Ca -9.7, TAAR1 antag -9.0 and TAAR1 ag 5.3.
`O=C1c2[nH]c3ccccc3c2CC1N1C(=O)c2ccccc2C1=O` (stereo not given) gave TAAR1 antag 51.7* and TAAR1 ag 20.9.
Screening Cc1ccc(C(=O)c2c3ccc([N+](=O)[O-])cc3[n+]([O-])n2CCC(N)=O)cc1 returned GPR7 antagonist 2.4, OX1R antag-1 -6.4, OX1R antag-2 62.3*, CHO parental Ca -6.8, TAAR1 antag -15.1 and TAAR1 ag 1.3.
CCCN1CCN(C(=O)C2CCCN(c3ncnc4c3nc3n4CCCCC3)C2)CC1 (stereo not given) was read as GPR7 antagonist -9.3, OX1R antag-1 -29.4, OX1R antag-2 8.8, CHO parental Ca -14.7, TAAR1 antag -6.8 and TAAR1 ag 2.3.
For C=CCN=C1NC(c2cccc(F)c2)C(C(=O)OC)=C(C)N1C (stereo not given) the results were TAAR1 antag 1.5 and TAAR1 ag 0.2.
`COc1ccccc1-c1noc(CCC(=O)N2CCN(c3cc(C)ccc3C)CC2)n1` gave OX1R antag-1 -8.8, OX1R antag-2 13.5, CHO parental Ca -23.5, TAAR1 antag 56.0* and TAAR1 ag 8.1.
`COc1ccccc1CN1CC(C(=O)NCC2(O)CCCCC2)CCC1=O` (stereo not given) gave TAAR1 antag -8.4 and TAAR1 ag 0.3.
`CN1CCCCC(NC(=O)c2cccc([N+](=O)[O-])c2)C1=O` (stereo not given) gave TAAR1 antag -14.0 and TAAR1 ag 0.8.
Screening O=C1CCCN2N=C(SCC(=O)Nc3ccc(Cl)cc3)SC2=N1 returned GPR7 antagonist 9.1, OX1R antag-1 -19.7, OX1R antag-2 20.3, CHO parental Ca 3.0, TAAR1 antag -17.8 and TAAR1 ag 39.4*.
For COc1ccc(CCNC(=O)c2cccc(S(=O)(=O)N3CCCC3)c2)cc1 the results were TAAR1 antag -13.2 and TAAR1 ag 0.7.
C[C@H](CO)N1C[C@H](C)[C@@H](CN(C)C(=O)Nc2ccccc2)OCc2cn(nn2)CCCC1=O was read as TAAR1 antag 12.2 and TAAR1 ag 0.6.
Screening Cc1ccc(C)c(OCC(=O)OCc2csc(CC(=O)Nc3ccccc3C)n2)c1 returned TAAR1 antag 0.3 and TAAR1 ag -1.0.
`COc1ccc(N2CCN(C(=O)C3CCN(C(=O)c4ccc([N+](=O)[O-])cc4)CC3)CC2)cc1` gave GPR7 antagonist -1.1, OX1R antag-1 -4.8, OX1R antag-2 51.4*, CHO parental Ca -2.4, TAAR1 antag -7.4 and TAAR1 ag -0.3.
